The list is not random: actives were taken first. Their share in the collection is about 2.5%.
NR1D1 modulator – modulates human Rev-erb alpha binding to DNA | P20393 | Rev-erbα–FITC-DNA binding, fluorescence polarization, 90 min | activity, % at 10 µM | 370,000 compounds, 0.79% hits | AID 1259318;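 active = activity above about 14%, limit read from the data; passing the limit was not always enough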;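 also: 0% = DMSO wells with 35 nM protein and 100% = DMSO wells with 750 nM protein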
Target sequence (P20393 whole entry, looked up): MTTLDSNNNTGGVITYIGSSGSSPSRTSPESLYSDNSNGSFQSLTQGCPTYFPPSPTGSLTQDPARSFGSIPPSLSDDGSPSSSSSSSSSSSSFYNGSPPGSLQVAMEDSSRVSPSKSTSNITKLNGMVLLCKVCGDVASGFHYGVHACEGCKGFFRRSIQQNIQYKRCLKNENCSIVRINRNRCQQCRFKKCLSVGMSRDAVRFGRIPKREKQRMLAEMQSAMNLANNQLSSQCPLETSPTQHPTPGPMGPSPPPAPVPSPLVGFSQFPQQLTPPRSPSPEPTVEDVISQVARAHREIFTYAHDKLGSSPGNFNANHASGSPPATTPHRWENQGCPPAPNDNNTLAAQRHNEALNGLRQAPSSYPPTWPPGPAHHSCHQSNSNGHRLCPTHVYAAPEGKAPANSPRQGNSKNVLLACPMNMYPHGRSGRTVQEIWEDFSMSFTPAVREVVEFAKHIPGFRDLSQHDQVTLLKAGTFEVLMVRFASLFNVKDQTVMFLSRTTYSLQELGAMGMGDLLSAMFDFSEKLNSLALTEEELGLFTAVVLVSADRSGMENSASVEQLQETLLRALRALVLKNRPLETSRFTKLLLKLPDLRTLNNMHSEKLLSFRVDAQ
MC4R ag barr – agonists of human melanocortin 4 receptor (MC4R) beta-arrestin; P32245; U2OS MC4R beta-arrestin complementation, luminescence; percent of melanotan II response, DMSO zero; activation, % at 8.9 µM; 360,000 compounds, 0.98% hits;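 active = activation above a per-plate cutoff, the mean activation of sample wells on that plate plus 3 SD, cut at about 8% in these data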
MC4R antag cAMP – antagonists of human melanocortin 4 receptor (MC4R) | P32245 | MC4R-expressing cells, MTII-stimulated cAMP, LANCE TR-FRET | inhibition, % at 6.5 µM | 360,000 compounds, 0.48% hits | AID 540295;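 active = inhibition above its plate's cutoff, the mean of tested wells on that plate plus 3 SD, cut at about 29% in these data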;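 also: 0% = Melanotan II alone and 100% = Melanotan II plus saturating MCL0020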
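Assay system: human MC4R-expressing U2OS cells; reagent: Melanotan II stimulation of cells; dosing: 6.5 µM single dose; timing: compound 30 min, challenge 1 h, detection 1 h; signal: TR-FRET cAMP assay; replicates: one well per compound, no replicates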
PG9 Ab binder – binds the HIV-1 gp120 antibody PG9; TR-FRET gp120-PG9 antibody binding; inhibition, % at 6.7 µM; 360,000 compounds, 0.43% hits; AID 624416; in the data active = inhibition above about 8.5%
NTR1 agonist – NTR1 (human) agonism; NTR1-U2OS beta-arrestin-GFP spot imaging, agonist mode; AID 493036; 330,000 compounds, 0.17% hits; activation, % at 20 µM;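 active = activation at or above 40% of the spot to cytoplasm intensity ratio, with at least 20 cells analyzed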;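 also: 0% = DMSO without peptide and 100% = 100 nM NTR1 peptide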
MC4R barr ag – human MC4R beta-arrestin agonism confirmation; shares compounds with MC4R ag barr; U2OS MC4R beta-arrestin recruitment, luminescence; scaled DMSO 0%, Melanotan II 100%; activation, % at 8.9 µM; 2,400 compounds, 31% hits; AID 602192;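 active = mean activation across replicates above the hit cutoff set in the earlier primary screen, cut at about 8% in these data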
MOR DOR agonist – activates mu-delta opioid heterodimer, MC4R agonist counter-screen; shares compounds with MC4R ag barr; activation, % at 9.2 µM; 2,400 compounds, 5.8% hits; U2OS PathHunter beta-arrestin, beta-gal luminescence; percent of deltorphin B response, DMSO zero;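 active = mean activation across replicates exceeds the hit threshold derived in the earlier primary screen, cut at about 18% in these data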;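 also: 100% = deltorphin B at 0.9 µM final and 0% = DMSO alone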
PG9 bind confirm – PG9 antibody binding, confirmed; shares compounds with PG9 Ab binder; TR-FRET PG9 antibody binding, biochemical; inhibition, % at 6.7 µM; 1,500 compounds, 90% hits; in the data active = inhibition above about 9%
PGV04 Ab binding – binds control antibody PGV04 in PG9 binder counter-screen; TR-FRET PGV04 antibody-gp120 binding, biochemical; 1,500 compounds, 95% hits; inhibition, % at 6.7 µM; shares compounds with PG9 Ab binder; in the data active = inhibition above about 9.5%
NR1D1 mod conf – confirmation of modulators of human Rev-erb alpha DNA binding; shares compounds with NR1D1 modulator; Rev-erb alpha FITC-DNA binding, fluorescence polarization, 90 min; activation, % at 25 µM; 3,000 compounds, 61% hits;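 active = activation at or above a set limit, or at least 3 SD above the negative control mean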;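 also: 0% = 35 nM protein with DMSO and 100% = 750 nM protein high control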
RORg DNA counter – affects RORgamma DNA binding in a Rev-erb alpha counter-screen; 910 compounds, 8% hits; shares compounds with NR1D1 modulator; purified RORgamma protein-FITC-DNA binding, fluorescence polarization; IC50, µM;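 active = Compounds whose fitted half-maximal concentration for disrupting protein-DNA binding is below 10 micromolar; the record names Rev-erb in its text, so the target is in doubt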
* marks the source's active call; other numbers are inactive results; i = inactive; x = no result given.

SMILES	NR1D1 modulator	MC4R ag barr	MC4R antag cAMP	PG9 Ab binder	NTR1 agonist	MC4R barr ag	MOR DOR agonist	NR1D1 mod conf	others
NC(=O)c1cc2cc(Cc3ccccc3Cl)ccc2oc1=O	20*	11*	-6	4	3	-2	6	17
CCc1ccc(CCNC(=O)OCCCN2CCC3(CCC(C)CC3)C2=O)cc1 (stereo unspecified)	7	x	x	x	x	x	x	x
COc1cc(-c2cc(-c3ccccc3)nc(SCC(=O)Nc3nccs3)c2C#N)cc(OC)c1OC	72*	11*	-12	-2	4	5	3	15
COc1ccccc1C(=O)Nc1ccc2oc(-c3ccc(F)cc3)nc2c1	36*	18*	4	0	29	6	2	33*	RORg DNA counter=i
CN1CCN(c2ccc3c(c2)Oc2ccccc2CN(Cc2cn(Cc4cccc(C(F)(F)F)c4)nn2)S3(=O)=O)CC1	9	x	x	x	x	x	x	x
COc1ccc(-c2nn(C)c(=O)c3ccccc23)cc1NC(=O)COc1ccc(C)cc1	34*	21*	-2	0	9	6	4	8
CCOC(=O)[C@@H]1CSCCS(=O)(=O)N1C(=O)[C@H](CCSC)NC(=O)OC(C)(C)C	-2	x	x	0	x	x	x	x
COc1ccc(-c2nn(-c3ccccc3)cc2C(=O)Nc2ccc(C(=O)O)cc2)cc1OC	-8	0	21	0	2	x	x	x
COc1ccc(-c2nnc(SCC(=O)NN=C/C=C\c3ccco3)n2-c2ccc(OC)cc2)cc1	-3	x	x	x	x	x	x	x
CCc1cccc(NC(=O)Cn2c(=O)c3cccn3c3ccccc32)c1	28*	11*	-3	26*	2	5	8	15	PG9 bind confirm=28*;PGV04 Ab binding=36*
Cc1[nH]nc2nc(SCC(=O)NC3CCCCC3)n(-c3ccc(Br)cc3)c(=N)c12	64*	17*	20	4	3	8	23*	65*	RORg DNA counter=i
CCOC(=O)CC(=O)CSc1nc(-c2ccc3c(c2)OCO3)cc(C(F)(F)F)c1C#N	110*	25*	28	x	2	8.9*	5	84*	RORg DNA counter=>40
CCOc1ccc(CCNC(=O)CS(=O)(=O)Cc2nc(-c3ccc(OC)cc3)oc2C)cc1	3	1	3	2	2	x	x	x
COc1ccc2nc(SC)c(C#N)cc2c1	42*	6	-6	13*	3	x	x	47*	PG9 bind confirm=26*;PGV04 Ab binding=58*;RORg DNA counter=>40
COc1ccc(OC)c2c1sc(=NC(=O)C(C)(C)C)n2C	-1	1	-5	0	4	x	x	x
COc1ccc(OCCCC(=O)OCC(=O)c2ccc3c(c2)NC(=O)CO3)cc1	4	1	0	-1	0	x	x	x
O=C(COC(=O)c1ccc2ccccc2c1)Nc1ncc(C(F)(F)F)cc1Cl	34*	10*	3	15*	1	6	4	13	PG9 bind confirm=18*;PGV04 Ab binding=27*
COc1cccc(C(=O)Nc2ccccc2F)c1	0	-2	-3	-4	2	x	x	x
CCCOc1cccc(C2/C(=C(\O)c3ccc4c(c3)OCCO4)C(=O)C(=O)N2CCCn2ccnc2)c1 (stereo unspecified)	4	-1	2	0	0	x	x	x
CC(C)(C)NC(=O)NC(=O)COC(=O)c1ccc(OC(F)F)cc1	0	2	-3	1	2	x	x	x
Cc1ccc(-c2cc(-c3nnc(SCC(=O)Nc4ccccc4-c4ccccc4)n3N)[nH]n2)cc1	-2	x	x	x	x	x	x	x
Cn1c(=O)[nH]c(=O)c2c1nc(SCCN1CCOCC1)n2Cc1ccccc1	3	-2	8	-1	-1	x	x	x
CSc1sc(-c2nnc(SCC(=O)Nc3ccc(Cl)cc3)n2C)c2c1C=CCC2	33*	16*	12	29*	6	8	9	7	PG9 bind confirm=38*;PGV04 Ab binding=52*
Cc1ccccc1OCC(=O)Nc1cccc2nsnc12	105*	11*	3	2	1	0	3	55*	RORg DNA counter=i
CC(OC(=O)c1cc(Br)ccc1O)C(=O)NCc1ccc2c(c1)OCO2 (stereo unspecified)	35*	6	7	20*	1	x	x	23*	PG9 bind confirm=33*;PGV04 Ab binding=69*
SMILES	NR1D1 modulator	MC4R ag barr	MC4R antag cAMP	PG9 Ab binder	NTR1 agonist	MC4R barr ag	MOR DOR agonist	NR1D1 mod conf	others
COc1ccc(-c2c(C)sc(NC(=O)c3ccnn3C)c2C#N)cc1	47*	2	1	52*	1	x	x	27*	PG9 bind confirm=60*;PGV04 Ab binding=61*
C[C@@H]1CN(S(=O)(=O)C(C)(C)C)[C@H](CCO)/C1=C\CCO	2	x	x	-2	x	x	x	x
COc1ccccc1NC(=O)OC1CCC12CCCCC2 (stereo unspecified)	-6	x	x	x	x	x	x	x
COC(=O)CSc1nc2cc3c(cc2cc1C#N)OCO3	58*	4	-3	15*	3	x	x	23*	PG9 bind confirm=33*;PGV04 Ab binding=71*
NNC(=O)c1cc2nc(-c3cccs3)cc(C(F)(F)F)n2n1	-1	0	14	-4	2	x	x	x
Cn1ccnc1C(=O)c1cc(SCC(=O)NC2CC2)nc2ccccc12	-3	-3	9	1	0	x	x	x
CCOC(=O)CSc1nc2cc3c(cc2cc1C#N)OCO3	66*	7	2	49*	-1	x	x	36*	PG9 bind confirm=44*;PGV04 Ab binding=62*;RORg DNA counter=>40
O=C(Nc1nc2ncccn2c1-c1ccccc1)c1ccccc1	2	x	x	x	x	x	x	x
CCCCCCN1CCS(=O)(=O)N(Cc2ccc(C)cc2)C(C(=O)OC)C1 (stereo unspecified)	1	x	x	x	x	x	x	x
CCN1/C(=C/c2ccc3cc(C)ccc3[n+]2CC)Sc2cc(C)c(C)cc21	20*	29*	-11	-9	-4	79*	11	22*
O=c1[nH]c(/C=C/c2cccc3ccccc23)nc2ccccc12	60*	16*	1	33*	8	2	2	25*	PG9 bind confirm=45*;PGV04 Ab binding=46*
COc1cn(-c2ccccc2)nc1C(=O)OCC(=O)Nc1ccc(C)c(C)c1	-12	3	-5	4	-1	x	x	x
COc1ccc2oc(=N)c(C(=O)Nc3ccc(C)cc3)cc2c1	2	0	1	0	2	x	x	x
O=C(Nc1ccc(F)cc1)c1cc(-c2ccncc2)nc2c(Cl)cccc12	24*	12*	-2	1	4	1	10	9
COC(=O)CSc1nc(N)c(C#N)c(-c2ccc(O)cc2)c1C#N	-5	-2	-33	-1	3	x	x	x

Source: PubChem (several laboratories)
